High-throughput results: PubChem BioAssay, several laboratories
procasp3 activ = activators of human procaspase-3 | recombinant procaspase-3 D3A, Ac-DEVD-pNA absorbance 405 nm | 330,000 tested, 0.11% active | activation, % at 8.5 µM;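 active means activation above the mean of all tested compounds plus 3 SD, cut at about 21% in these data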
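System: Procaspase-3 D3A mutant. Medium: Zinc-free 300 mM NaCl, 50 mM HEPES, 0.01% Triton X-100. Schedule: 1 h preincubation plus 2 h reaction at 25 °C. Measured by: 405 nm absorbance of p-nitroaniline, reads at 0 and 120 min. Read-out: percent activation relative to control range.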
Bfl-1 A1 inh = inhibitors of the anti-apoptotic protein A1, read as caspase activation | MEF A1-2A-BIM cells, Caspase-Glo 3/7 luminescence, 3 h; percent of clofoctol response, vehicle zero | caspase activation, % (test concentration not listed) | 330,000 tested, 0.066% active;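 active means over half of replicate activation scores above 10%, or exactly half above 10 with the replicate mean above 10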
MsrA act = bovine methionine sulfoxide reductase A activation | purified bovine MsrA, absorbance read-out | activation, % at 10.6 µM | 360,000 tested, 0.3% active | AID 602163; in the data active means activation above about 7.5%
MsrA inh = inhibits bovine methionine sulfoxide reductase A; purified bovine MsrA, absorbance read-out; inhibition, % at 15.5 µM; 360,000 tested, 0.75% active; AID 651718
proCasp7 act = counter-screen: procaspase-7 (human) activation. P55210. recombinant procaspase-7, Ac-DEVD-pNA absorbance 405 nm; D23A/D198A/D206A triple mutant, cannot self-cleave; scale: DMSO 0, 5 µM enzyme 100. activation, % at 8.5 µM. 330,000 tested, 0.093% active;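 active means percent activation above the screen-wide mean plus 3 SD, cut at about 25% in these data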
Target sequence (P55210 whole entry D23A/D198A/D206A): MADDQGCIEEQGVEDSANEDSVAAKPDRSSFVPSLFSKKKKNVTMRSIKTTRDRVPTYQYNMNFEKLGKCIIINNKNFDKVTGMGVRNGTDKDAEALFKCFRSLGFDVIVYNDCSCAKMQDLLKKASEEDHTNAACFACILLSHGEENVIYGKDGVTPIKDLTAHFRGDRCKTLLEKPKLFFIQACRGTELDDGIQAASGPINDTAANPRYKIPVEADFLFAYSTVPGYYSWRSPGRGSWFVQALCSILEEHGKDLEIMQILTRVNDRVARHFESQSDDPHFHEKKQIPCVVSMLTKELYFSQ
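Material: Procaspase-7 triple mutant (PC-7 D3A) | Quantity: 2 µM procaspase-7 mutant as dispensed | Reagent: DEVD-pNA substrate | Times: 1 h preincubation, 2 h reaction | Technique: 405 nm absorbance of p-nitroaniline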
MsrA conf = bovine MsrA inhibition, confirmed | shares compounds with MsrA inh | purified bovine MsrA, absorbance read-out | inhibition, % at 15.5 µM | 2,300 tested, 41% active;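 further: coupled to thioredoxin reductase with NADPH and selenocystamine and DMSO as substrate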
Large screens that a line does not name were inactive (follow-up assays come after a bar, where shown). Shown are actives, neighbours in structure and some others; about 1.2% of the full set was active somewhere. Unless noted, no stated cut-off is given here; in the data, active means inhibition above about 4.5%; inactive means the rest.

CCOP(=O)(OCC)OCC	none
COc1ccc2nc(-c3ccc(CN4CCC(n5nnc6ccccc65)CC4)cc3)c(-c3ccccc3)nc2c1	none (no result: procasp3 activ, Bfl-1 A1 inh, MsrA act, proCasp7 act)
O=C(NN=Cc1ccc(N(CCCl)CCCl)cc1Cl)c1cccnc1	none (no result: procasp3 activ, Bfl-1 A1 inh, proCasp7 act)
Cc1ccc(N2Cc3ccccc3-n3nncc3C2)cc1	none (no result: procasp3 activ, Bfl-1 A1 inh, MsrA act, proCasp7 act)
C=CCn1c(O)c(/C=C/C=Nc2ccccc2)c(=O)[nH]c1=O	MsrA inh 5.7 | MsrA conf inactive
CC(=O)/C=C/c1ccccc1	none (no result: Bfl-1 A1 inh)
CCOP(=O)(CCP(=O)(OCC)OCC)OCC.C[CH2][Sn]([Cl])([Cl])[CH2]C	MsrA inh 56 (no result: procasp3 activ, Bfl-1 A1 inh, proCasp7 act) | MsrA conf 51
Cc1cc(N(CCCl)CCCl)ccc1C=NNC(=O)c1cccnc1	MsrA inh 5.3 (no result: procasp3 activ, Bfl-1 A1 inh, proCasp7 act) | MsrA conf inactive
CCn1nc(/C=C/c2ccccc2)nc2c(=O)n(C)c(=O)nc1-2	MsrA inh 5.3 (no result: procasp3 activ, Bfl-1 A1 inh, proCasp7 act) | MsrA conf 4.6
O=C(/C=C/C=C/c1ccccc1)CC1(O)C(=O)Nc2ccccc21 (stereo not given)	MsrA inh 7.2 | MsrA conf 5.6
Cc1ccccc1-c1ccc2n1Cc1cnnn1-c1ccccc1-2	MsrA inh 5.5 (no result: procasp3 activ, Bfl-1 A1 inh, proCasp7 act) | MsrA conf inactive
